Bioassay records as filed in PubChem.
pPAFAH FP inh: inhibitors of human plasma PAF acetylhydrolase (pPAFAH). Q13093. recombinant pPAFAH, FP-rhodamine probe fluorescence polarization. inhibition, % at 3.39 µM. 330,000 compounds, 1.5% hits. AID 463082;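 active = inhibition above the mean inhibition across the screen plus 3 SD, cut at about 25% in these data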;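 note: inhibitors block binding of the rhodamine activity-based probe so polarization drops; 0% = enzyme with DMSO and 100% = wells lacking pPAFAH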
PAFAH2 inh: inhibitors of human PAFAH2; recombinant PAFAH2, FP-rhodamine activity probe, fluorescence polarization; inhibition, % at 3.39 µM; 340,000 compounds, 0.99% hits; AID 492956;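 active = inhibition above the mean over all tested compounds plus 3 SD, cut at about 30% in these data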;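 note: inhibitors block probe labeling of enzyme so polarization drops; 0% = enzyme with DMSO and 100% = wells lacking PAFAH2 protein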
PAFAH1B2 FP inh: inhibitors of human PAFAH1B2; recombinant PAFAH1B2, FP-rhodamine activity probe, fluorescence polarization; 340,000 compounds, 1.2% hits; AID 492953; inhibition, % at 3.39 µM;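 active = inhibition above the mean of all tested compounds plus 3 SD, cut at about 24% in these data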;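 note: 0% = enzyme with DMSO and 100% = wells lacking PAFAH1B2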
Target sequence (P68402 whole entry, looked up): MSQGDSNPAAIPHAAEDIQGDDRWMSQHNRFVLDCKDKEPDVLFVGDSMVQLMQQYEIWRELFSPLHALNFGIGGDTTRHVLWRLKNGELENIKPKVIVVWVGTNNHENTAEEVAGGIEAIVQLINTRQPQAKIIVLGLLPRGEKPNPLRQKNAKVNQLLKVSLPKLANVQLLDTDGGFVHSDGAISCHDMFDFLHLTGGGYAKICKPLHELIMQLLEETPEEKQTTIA
Apaf1 inhib: inhibitors of human Apaf-1 apoptosome | AID 489030 | reconstituted apoptosome caspase-3 activity, DEVD-Rh110 fluorescence | 330,000 compounds, 0.71% hits | inhibition, % at 20 µM; active = inhibition of at least 40% at 20 µM;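 note: plate controls were DMSO wells for no effect and DEVD-CHO caspase inhibitor wells for full effect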
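Medium: Hepes buffer, pH 7.5 / System: biochemical Apaf-1 apoptosome reconstitution / Measured by: Rh110 fluorescence, excitation 480 nm, emission 540 nm / Times: compound with Apaf-1, dATP, procaspase-3 30 min, then 50 min reaction, room temperature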
PAFAH1B3 FP inh: PAFAH1B3 (human) inhibition. recombinant PAFAH1B3, FP-rhodamine probe, fluorescence polarization. inhibition, % at 3.39 µM. 340,000 compounds, 0.28% hits. AID 492972;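 active = inhibition above the screen-wide average of all tested compounds plus 3 SD, cut at about 25% in these data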;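 note: 0% = enzyme with DMSO only and 100% = wells lacking PAFAH1B3 protein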
Target sequence (Q15102 whole entry, looked up): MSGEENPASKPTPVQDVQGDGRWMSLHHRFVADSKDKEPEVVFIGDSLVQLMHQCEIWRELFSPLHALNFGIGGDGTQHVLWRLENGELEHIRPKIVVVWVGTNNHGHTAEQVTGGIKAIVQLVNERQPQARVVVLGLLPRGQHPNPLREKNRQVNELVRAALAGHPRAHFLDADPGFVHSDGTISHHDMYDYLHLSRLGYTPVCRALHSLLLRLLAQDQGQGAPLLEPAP
* hit, by the source's call; . = no result given; ! = repeats disagree. Rows were chosen to be rich in hits. Some 3.1% of all compounds tested hit in one or more screens of this group.

SMILES	pPAFAH FP inh	PAFAH2 inh	PAFAH1B2 FP inh	Apaf1 inhib	PAFAH1B3 FP inh
COc1cccc(C(=O)OCC(=O)N2CCc3ccccc3C2)c1	3.6	17.9	0.4	9.4	1.8
CC1(C)O[C@@H]2[C@@H](CO[C@@]3(COS(N)(=O)=O)OC(C)(C)O[C@@H]23)O1	-3.8	.	.	-1.1	.
CC(=O)C(N=Nc1ccccc1)(Sc1nnc(-c2ccccc2)n1-c1ccccc1)C(C)=O	5.4	-1.1	13.8	-1.9	5.1
Cc1ccc(C)c(NC(=S)NCCSc2ccc(Cl)cc2)c1	2.6	-4.7	37.2*	18.2	1.1
Cc1c(NC(=O)C(C)OC(=O)CCOc2ccccc2)c(=O)n(-c2ccccc2)n1C (configuration not stated)	2.6	1.7	9.1	-4.5	13.4
CC(=O)Nc1ccc(S(=O)(=O)NCCSCc2ccc(Cl)cc2Cl)cc1	16.2	-7.8	39.2*	18.5	6.9
Nc1nc(-c2ccccc2)c(CCCOc2ccc(NC(=O)CBr)cc2)c(=O)[nH]1	.	4.3	-0.4	.	12.5
CCOc1ccc(OCCSc2nc3ccccc3c(=O)[nH]2)cc1	2.9	3.5	31.1*	8.9	-6.1
C=C(C)COc1ccc2c3c(c(=O)oc2c1OCC(=C)C)CCC3	30.6*	67.3*	5.7	9.8	-0.5
COc1cc(NC(=O)CN(c2cc(C)cc(C)c2)S(=O)(=O)c2c(C)[nH]c(=O)[nH]c2=O)cc(OC)c1	24.8*	1.0	2.8	-5.2	5.7
COc1ccc(CNCC(O)COc2ccc(C(C)(C)c3ccccc3)cc2)cc1 (configuration not stated)	26.4*	1.8	11.9	30.1	-3.3
O=C(/C=C\c1ccco1)NC(=S)Nc1ccccc1O	32.9*	-2.2	0.6	-0.4	6.2
CC(OC(=O)c1ccc(NC(=O)CC#N)cc1)C(=O)Nc1ccc(Oc2ccccc2)cc1 (configuration not stated)	14.2	-34.8	-19.2	-24.8	-30.5
CN1C[C@@H]2[C@@H]3C(=O)N(C)C(=O)[C@@H]3[C@](C)(C1=O)N2C(=O)c1ccccc1	.	-1.2	9.2	.	-8.7
Cc1ccc(S(=O)(=O)Nc2cccc(C(=O)NCC3CCCO3)c2)cc1F (configuration not stated)	3.5	3.7	7.2	20.3	0.7
N=c1c[n+](-c2ccc(Cl)cc2)[n-]o1	9.1	8.8	31.4*	-7.8	-1.3
COC/C=C/C1=CC2=CC(=O)C(C)(OC(=O)c3cnc4ccccc4n3)C(=O)C2=CN1CCc1ccccn1 (configuration not stated)	24.9*	.	.	26.2	.
COc1ccccc1NS(=O)(=O)c1ccc(N/N=C/C=C/c2ccccc2[N+](=O)[O-])c([N+](=O)[O-])c1	1.5	-1.9	-8.1	2.3	-1.1
Cc1c(Cl)cccc1NC(=O)CNC(=O)C1CCN(C(=O)Nc2ccccc2)CC1	0.9	-9.3	3.3	-4.8	11.3
O=C(Nc1ccc(S(=O)(=O)Nc2nccs2)cc1)c1nn(-c2ccc(F)cc2)ccc1=O	26.3*	24.0	1.3	0.8	7.2
CN(Cc1cccc(F)c1)C(=O)c1ccc(S(=O)(=O)N2CCCCCC2)cc1	-1.3	4.9	-0.1	17.9	8.5
CCOC(=O)c1c(-c2ccc(-c3ccccc3)cc2)csc1NC(=O)C1C2CCC(O2)C1C(=O)O (configuration not stated)	28.4*	-3.3	-1.7	20.5	5.0
COc1ccccc1NC(=O)C1CC(C)OC1=O (configuration not stated)	4.0	5.6	2.5	1.4	1.3
CCOc1ccc(OC(=O)NC(c2ccccc2)C(Cl)(Cl)Cl)cc1 (configuration not stated)	0.8	4.7	25.8*	5.5	2.0
COc1ccc(CNC(=O)COC(=O)CCC2CCCCC2)cc1	30.7*	9.7	2.9	13.2	6.1
CCOC(=O)/C(=C/c1ccc(OC(=O)c2ccccc2)cc1)C(C)=O	1.6	-16.1	2.2	15.5	0.0
O=C(O)c1cc(-c2ccco2)nc2cc3ccccc3cc12	25.2*	3.5	4.5	12.8	14.9
CSc1nc(-c2ccccc2)nc(C(C)C)n1	-1.1	-0.6	-1.7	6.9	8.3
O=C1c2ccccc2-c2n[nH]c(=O)c3ccc(N4CCCCC4)c1c23	32.6*	12.9	8.2	23.6	9.8
